Experimental data as given in the array DNA melting data of Ke et al. (doi:10.1101/2024.01.08.574731).

What was measured:
[1] = folding enthalpy; higher = less favourable; fluorescence melt of hairpins on a sequencing array, two-state fit; conditions: sodium 0.088 M
Outline: (§1)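 Folding enthalpy and melting temperature come from bootstrapped two-state fits to Cy3 fluorescence of library hairpins carrying annealed Cy3 and quencher oligos on a sequenced MiSeq flow cell. Imaging was done in 50 mM Na-HEPES pH 8.0, 25 mM NaCl, stepping by 2.5 °C up to 60 °C, and signals were normalised to pre-quench Cy3 and to control constructs. Results of four replicates were combined by inverse variance, and fitted temperatures were raised by 9.35 °C to match UV melts.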

[2] = melting temperature; fluorescence melt of hairpins on a sequencing array, two-state fit, raised by 9.35 °C to match UV melts; conditions: sodium 0.088 M
Outline: as §1

Question: For GTTGGCGGAAACGTCGAC ((.(.((....)).).)), which folding enthalpy [1] is on record?
Answer: -19.1 kcal/mol

Question: What about the Tm [2] of the same sequence?
Answer: 47.6 °C

Question: With GAGTTTACGAAAGTACTC (((..(((....)))))) as the sequence, how does the folding enthalpy [1] read?
Answer: -12.6 kcal/mol

Question: What about the Tm [2] of the same sequence?
Answer: 30 °C

Question: Which results are given for GCGAGGGGAAACCTTCGC ((((.((....)).))))?
Answer: folding enthalpy [1]: -35.4 kcal/mol; Tm [2]: 56.3 °C

Question: What does the source list for GATCAGTTAACTGATC ((((((....))))))?
Answer: folding enthalpy [1]: -40.5 kcal/mol; Tm [2]: 54.4 °C

Question: For GACCTGAAAAGGTC (((((....))))), which folding enthalpy [1] is on record?
Answer: -27.9 kcal/mol

Question: And the Tm [2]?
Answer: 59 °C

Question: What does the source list for GAGCTGCGAAAGCACTC (((.(((....))))))?
Answer: folding enthalpy [1]: -20.4 kcal/mol; Tm [2]: 46.2 °C

Question: For GCTACACGAAAGTGAAGC (((.(((....))).))), which folding enthalpy [1] is on record?
Answer: -35.3 kcal/mol

Question: What about the Tm [2] of the same sequence?
Answer: 54.2 °C

Question: For GACACTGCGAAAGCAGTC (((..(((....)))))), which folding enthalpy [1] is on record?
Answer: -8.12 kcal/mol

Question: And the Tm [2]?
Answer: 31.4 °C

Question: For GGGAACCGAAAGGTGCCC (((.(((....))).))), which folding enthalpy [1] is on record?
Answer: -41.4 kcal/mol

Question: What about the Tm [2] of the same sequence?
Answer: 64.3 °C

Question: With GATCAACTTTTTGATC ((((((....)))))) as the sequence, how does the folding enthalpy [1] read?
Answer: -37.8 kcal/mol

Question: And the Tm [2]?
Answer: 43.3 °C

Question: Which folding enthalpy [1] does the source give for GCAGCAGGAAACTGCCAC (..((((....))))..) here?
Answer: -11 kcal/mol

Question: And the Tm [2]?
Answer: 31.6 °C

Question: With GTTGCGCGAAAGCGAAAC (((.(((....))).))) as the sequence, how does the folding enthalpy [1] read?
Answer: -27.8 kcal/mol

Question: What about the Tm [2] of the same sequence?
Answer: 59.5 °C

Question: For CGCACGGAAACGTACGCG ((((((....)))..))), which folding enthalpy [1] is on record?
Answer: -22.1 kcal/mol

Question: What about the Tm [2] of the same sequence?
Answer: 46.1 °C

Question: Which folding enthalpy [1] does the source give for GTCCGCACGAAAGTGGAC (((..(((....)))))) here?
Answer: -19.6 kcal/mol

Question: What about the Tm [2] of the same sequence?
Answer: 47.1 °C

Question: Which folding enthalpy [1] does the source give for GGCGACGGAAACATCGCC (((((.(....).))))) here?
Answer: -42.6 kcal/mol

Question: And the Tm [2]?
Answer: 55.4 °C

Question: For GCGCGGCGAAAGCCAGGC ((..(((....)))..)), which folding enthalpy [1] is on record?
Answer: -14.1 kcal/mol

Question: And the Tm [2]?
Answer: 54.4 °C

Question: For GCGCCGCGAAAGCCCCGC (((..((....))..))), which folding enthalpy [1] is on record?
Answer: -17.7 kcal/mol

Question: And the Tm [2]?
Answer: 39 °C

Question: Which results are given for GATCCAACTCTGGATC ((((((....))))))?
Answer: folding enthalpy [1]: -30.9 kcal/mol; Tm [2]: 49.2 °C

Question: Which folding enthalpy [1] does the source give for GTGTCTCGAAAGAGCCAC (((.(((....))).))) here?
Answer: -28.9 kcal/mol

Question: What about the Tm [2] of the same sequence?
Answer: 49.7 °C

Question: Which folding enthalpy [1] does the source give for GATCTACAATTAGATC ((((((....)))))) here?
Answer: -21.3 kcal/mol

Question: What about the Tm [2] of the same sequence?
Answer: 35.6 °C

Question: Which folding enthalpy [1] does the source give for GGAAACGAAAGTTTTTCC ((((((....)))..))) here?
Answer: -10.8 kcal/mol

Question: And the Tm [2]?
Answer: 30.6 °C

Question: What does the source list for GATCGTTATACGATC ((((((...))))))?
Answer: folding enthalpy [1]: -36.4 kcal/mol; Tm [2]: 57.9 °C

Question: For GATCACTATGTGATC ((((((...)))))), which folding enthalpy [1] is on record?
Answer: -38.8 kcal/mol

Question: And the Tm [2]?
Answer: 61.1 °C

Question: With GATCATCAAATGATC ((((((...)))))) as the sequence, how does the folding enthalpy [1] read?
Answer: -25.1 kcal/mol

Question: What about the Tm [2] of the same sequence?
Answer: 41.1 °C

Question: For GCAGCCACGAAAGTGTGC (((..(((....)))))), which folding enthalpy [1] is on record?
Answer: -12.5 kcal/mol

Question: What about the Tm [2] of the same sequence?
Answer: 40.2 °C

Question: For GTATTGGGAAACCGATAC ((((.((....)).)))), which folding enthalpy [1] is on record?
Answer: -35.7 kcal/mol

Question: And the Tm [2]?
Answer: 43.6 °C

Question: What does the source list for GACTGCCGAAAGGCGTC (((.(((....))))))?
Answer: folding enthalpy [1]: -13.8 kcal/mol; Tm [2]: 53.8 °C

Question: Which folding enthalpy [1] does the source give for CTCTGGAAACAGAG (((((....))))) here?
Answer: -19.9 kcal/mol

Question: What about the Tm [2] of the same sequence?
Answer: 46.4 °C

Question: Which folding enthalpy [1] does the source give for GATCGGCTTTCCGATC ((((((....)))))) here?
Answer: -37 kcal/mol

Question: And the Tm [2]?
Answer: 58.6 °C

Question: With GATCTCGCTAGAGATC ((((((....)))))) as the sequence, how does the folding enthalpy [1] read?
Answer: -43.5 kcal/mol

Question: And the Tm [2]?
Answer: 67.6 °C

Question: What does the source list for GCGCGGCGAAAGCCCGGC ((..(((....)))..))?
Answer: folding enthalpy [1]: -12.8 kcal/mol; Tm [2]: 59.7 °C

Question: With GAAACACGAAAGTGATTC (((.(((....))).))) as the sequence, how does the folding enthalpy [1] read?
Answer: -29.6 kcal/mol

Question: What about the Tm [2] of the same sequence?
Answer: 45.5 °C

Question: For GAATCGCGAAAGCGGTTC (((.(((....))).))), which folding enthalpy [1] is on record?
Answer: -30.3 kcal/mol

Question: What about the Tm [2] of the same sequence?
Answer: 61.7 °C

Question: Which folding enthalpy [1] does the source give for GATCCTTACGAGGATC ((((((....)))))) here?
Answer: -39.9 kcal/mol

Question: And the Tm [2]?
Answer: 53.2 °C
